# Screening results: PubChem BioAssay, several laboratories
# A selection: hits, their analogues and other compounds. The true share with any hit is near 1.7%.
# Vif inh – blocks HIV Vif function; inhibition, % at 7.49 µM; 0.35% of 340,000 active; HEK293T cells, Vif self-association by quenched fluorescence, imaging, 24 h; in the data active = inhibition above about 50%, passing the limit was not always enough; inconclusive = no clear call, values can overlap the other calls; inactive = below about 31%
# CaV13 FRET inh – Primary screen for inhibitors of IQ motif and Ca2+-dependent inactivation inhibitor domain binding in CACNA1D, Förster resonance energy transfer in living cells, …; HEK cells, CFP/YFP FRET ICDI-IQ, plate reader, 10 min; percent FRET-ratio fall versus neutral wells; inhibition, % at 12.3 µM; 0.098% of 340,000 active;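 active = mean replicate inhibition of at least 30% and at least 1% of replicates passing that level; inconclusive = only one of the two criteria is met; inactive = neither criterion is met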;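 also: 0% = median of the neutral control wells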
# SR-BI uptake up – SR-BI HDL lipid transfer activation; activation, % at 12.5 µM; 0.096% of 320,000 active; CHO ldlA[mSR-BI] cells, DiI-HDL uptake fluorescence, 3 h; 100 = double the neutral-control signal;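 active = mean replicate activation of at least 60% and every replicate at or above 60%; inconclusive = mean or all-replicate condition met, but not both; inactive = mean below 60% and not all replicates reaching 60%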;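 also: 0% = median plate neutral-control signal and 100% = twice that signal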
#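 System: LDL receptor-deficient CHO ldlA cells overexpressing murine SR-BI | Timing: 3 h uptake period with compound, 37 °C | Medium: HEPES-buffered (25 mM, pH 7.4) F12 plus 0.5% BSA | Dosing: Single-point compound dose | Signal: Bottom-read fluorescence, 550/595 nm | Read-out: Retained DiI signal reflecting DiI-HDL uptake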
# NTR1 agonist – NTR1 (human) agonism; NTR1-U2OS beta-arrestin-GFP spot imaging, agonist mode; activation, % at 20 µM; 0.17% of 330,000 active; AID 493036;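 active = activation at or above 40% of the spot to cytoplasm intensity ratio, with at least 20 cells analyzed; inconclusive = wells under 20 cells, flagged as cytotoxic or low count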;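 also: 0% = DMSO without peptide and 100% = 100 nM NTR1 peptide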
# SR-BI HDL uptake – inhibitors of mouse SR-BI mediated HDL lipid uptake; ldlA[mSR-BI] CHO cells, DiI-HDL uptake fluorescence, 3 h; Q61009; AID 488896; 0.96% of 320,000 active; inhibition, % at 12.5 µM;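 active = mean replicate inhibition of at least 70% and a set share of replicates each scoring 70 or more; inconclusive = meets just one of the two criteria; inactive = fails both criteria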;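 also: 0% = median of neutral control wells and 100% = median of positive control wells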
# Target sequence (Q61009 whole entry, looked up): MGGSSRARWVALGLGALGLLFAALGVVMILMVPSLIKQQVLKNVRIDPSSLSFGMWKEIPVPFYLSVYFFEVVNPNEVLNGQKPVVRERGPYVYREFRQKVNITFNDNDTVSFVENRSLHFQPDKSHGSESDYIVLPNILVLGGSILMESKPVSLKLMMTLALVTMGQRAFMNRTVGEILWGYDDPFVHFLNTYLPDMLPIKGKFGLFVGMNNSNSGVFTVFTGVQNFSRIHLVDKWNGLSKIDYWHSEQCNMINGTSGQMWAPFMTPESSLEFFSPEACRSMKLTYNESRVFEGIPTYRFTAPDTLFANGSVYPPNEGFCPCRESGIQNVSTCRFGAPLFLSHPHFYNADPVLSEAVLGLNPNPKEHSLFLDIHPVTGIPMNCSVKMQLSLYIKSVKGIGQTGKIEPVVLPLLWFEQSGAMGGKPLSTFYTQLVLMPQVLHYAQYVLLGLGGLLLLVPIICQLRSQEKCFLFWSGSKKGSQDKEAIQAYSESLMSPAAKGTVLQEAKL
# V-ATPase pHluor – alters yeast V-ATPase proton transport. S. cerevisiae, pHLuorin cytosolic pH fluorescence. response, % at 10 µM. 0.37% of 350,000 active; in the data active = response mostly above about 7.3%, no sharp cut-off; inactive = mostly below about 5.4%; also: actives read high
# * = called active by the depositor; u = inconclusive; x = not tested or not shown; ! = repeats disagree.
SMILES,Vif inh,CaV13 FRET inh,SR-BI uptake up,NTR1 agonist,SR-BI HDL uptake,V-ATPase pHluor
CCCSc1ccc([C@H]2N[C@@](CC(C)C)(C(=O)OC)[C@H]3C(=O)N(C)C(=O)[C@@H]23)cc1,-4,-10,-74,0,74*,2
O=C(NCCCN1CCCC1=O)c1cn(-c2ccccc2)nc1-c1ccccc1,5,-11,0,1,0,0
COc1ccc(NC(=O)c2ccccc2[N+](=O)[O-])cc1,2,-7,18,-1,-18,-3
COc1cccc2sc3cc(NCc4ccc5c(c4)OCO5)ccc3c(=O)c12,-2,12,-22,9,22,-4
COc1ccc(-c2cc(C(=O)N3CCCCCC3)c3ccccc3n2)cc1,-6,-4,-75,-1,75*,4
COc1ccc(-c2cc(C(F)(F)F)n3nc(C(=O)NCc4ccco4)c(Cl)c3n2)cc1,157*,-3,-64,2,64,-2
CCCC(=O)Nc1ccc(C(=O)Nc2ccc([N+](=O)[O-])cc2OC)cc1,-6,-4,-77,6,77*,0
O=C(NCCCN1CCCC1=O)c1sc2ccccc2c1Cl,0,x,26,-1,-26,-1
NC(=S)N/N=C/c1ncc(C(F)(F)F)cc1Cl,5,x,-73,2,73*,1
COc1cc(C(=O)NCCc2cn3ccccc3n2)cc(OC)c1OC,-5,8,13,6,-13,0
COc1cc(/C=C/C(=O)c2ccc(NS(=O)(=O)c3ccc(C)cc3)cc2)cc(OC)c1O,22,-8,-29,x,29,113*
COc1ccc(-c2nnc(SCc3nc4ccccc4c(=O)[nH]3)o2)cc1,52*,-1,x,2,x,-2
O=C(N/N=C/c1cc(Br)ccc1O)c1cccc(N2CCCC2=O)c1,2,-16,-106,1,106*,-1
NC(=O)c1c(NC(=O)c2cccnc2)sc2c1CCCC2,-2,-7,-52,1,52,0
Cc1cc(-c2ccccc2)nc(N/N=C/c2cccnc2)n1,-6,-6,-32,1,32,2
O=S(=O)(/C=C/c1cccc(Br)c1)N1CCOCC1,2,-2,-3,-1,3,3
COCCOC(=O)C(C#N)c1nc2ccccc2nc1N1CCN(Cc2ccccc2)CC1 (stereo not given),-14,x,-38,2,38,5
Cc1ccc(C(=O)NNC(=O)C2CCN(S(=O)(=O)c3ccc(Cl)cc3)CC2)cc1,1,-2,-3,-1,3,3
C[C@@]12C(=O)OC(=O)[C@]1(C)C1CCC2O1,-19,-5,-89,10,89*,0
Cc1cc(NC(=O)CSc2ncc(C(=O)O)n2-c2ccc(F)cc2)no1,1,-2,19,4,-19,2
O=C1C(NS(=O)(=O)c2ccccc2)=C(N2CCN(c3ccc(F)cc3)CC2)C(=O)c2ccccc21,-4,-4,-87,16,87*,-3
CCc1cccc(CC)c1N1C(=O)c2cc(N3CCOCC3)c([N+](=O)[O-])cc2C1=O,-4,-4,-75,3,75*,1
O=C(CNC(=O)C1COc2ccccc2O1)Nc1ccc(F)c(F)c1 (stereo not given),-5,-5,-3,0,3,-6
COc1ccc(C(=O)NN/C(C)=C/C(=O)c2ccccc2)cc1,19,-5,-17,-1,17,-20
COc1ccc(CNC(=O)COC(=O)CN2C(=O)C3CCCCC3C2=O)cc1 (stereo not given),18,-5,x,x,x,x
SMILES,Vif inh,CaV13 FRET inh,SR-BI uptake up,NTR1 agonist,SR-BI HDL uptake,V-ATPase pHluor
N#Cc1cc2c(=O)n3ccccc3nc2n(-c2ccccc2Cl)c1=O,154*,13,12,-1,-12,2
COc1ccc(NC(=O)Cn2ncc(Cl)c(Cl)c2=O)cc1S(=O)(=O)N1CCOCC1,59*,-5,-23,x,23,3
CCCCn1c(=O)c(CCC(=O)O)nc2ccccc21,-4,-2,14,2,-14,-2
O=C(Nc1cccc(S(=O)(=O)NC2=NCCCCC2)c1)c1cc(-c2ccccc2)nc2ccccc12,2,-2,-77,3,77*,-2
CC(C)(C)NC(=O)C(c1c[nH]c2ccccc12)N(C(=O)Cn1nnc(-c2ccc(Cl)cc2)n1)c1ccccc1F (stereo not given),-19,-2,-3,2,3,-1
O=C(O)CSc1c(-c2ccccc2)[nH]c2ccccc12,-1,-5,-11,-1,11,17*
CCNC(=S)N1CCCCC1CO (stereo not given),0,-1,9,-1,-9,0
C/C(=N\Nc1ccc([N+](=O)[O-])cc1)c1ccc(N)cc1,-4,-5,-23,x,23,-1
N=c1c(C(=O)NCC2CCCO2)cc2c(=O)n3ccccc3nc2n1Cc1ccc(Cl)cc1 (stereo not given),-24,94*,5,4,-5,-1
Cc1ccc(C(=O)Nc2c(-c3ccc(Cl)cc3)[nH][nH]c2=O)cc1,-3,-4,x,x,x,x
CC(C)(C)NC(=O)CN(Cc1ccc(F)cc1)C(=O)Cn1nnc(-c2ccc(F)cc2)n1,58*,-5,11,1,-11,4
CCc1ccc2c(c1)C(c1ccc([N+](=O)[O-])cc1)=NNC(c1ccc(C)cc1)=N2,-7,-15,-75,4,75*,0
O=[N+]([O-])c1ccc(N/N=C/c2ccc(OCc3cccc4ccccc34)cc2)nc1,149*,-32,-70,7,70,-3
CN(CC/C=C1/c2ccccc2CSc2ccccc21)CCCO,-10,-4,4,2,-4,0
COc1ccc(NS(=O)(=O)c2cc(NC(=O)[C@@H](NC(=O)c3ccccc3)C(C)C)ccc2C)cc1,1,-6,-31,-1,31,-1
O=C1/C(=C\c2ccc(O)c(O)c2)SC(=S)N1Cc1ccccc1,0,-8,-83,-4,83*,0
COc1ccc(C(C(=O)NC2CCCC2)N(C(=O)c2snc(C(N)=O)c2N)c2cc(C)ccc2OC)cc1OC (stereo not given),-8,-3,-7,1,7,-2
CC[C@@H](C)[C@H](NC(=O)Cc1c(C)c2cc3c(C)coc3c(C)c2oc1=O)C(=O)O,-4,-2,x,-1,x,1
Cc1cc(C)c(C)c(N=Nc2nc3ccccc3n2C)c1C,-4,-5,-79,8,79*,3
CCOc1ncccc1C(=O)Nc1ncc(C)s1,-5,1,23,0,-23,-2
